Measurements published in the RNAGym collection of RNA variant scans (doi:10.1126/science.aae0568).
Variants at the floor of the assay were thinned out.

B1: tRNA (parent)
chain: GUUCCGUUGGCGUAAUGGUAACGCGUCUCCCUCCUAAGGAGAAGACUGCGGGUUCGAGUCCCGUACGGAACG

Variants of: B1
Assay: yeast fitness relative to wild type (ratio to wild type); higher = fitter; tRNA-Arg(CCU), competitive growth, 37 C, YPD
How it was run: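 A pool of Saccharomyces cerevisiae strains, each with a tRNA-Arg(CCU) gene variant at the native genomic locus, was competed in YPD at 37°C for 24 hours across six parallel replicates. The variants had been chemically synthesised at a 3% per-site mutation rate over 69 sites, and gene amplicons before and after competition were read by 100-nucleotide paired-end sequencing. Darwinian fitness relative to wild type rested on changes in genotype frequencies. Genotypes required ≥ 100 starting reads, and estimates < 0.5 were set to 0.5.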

Q: For GUUGCGUUGGGGUAAUGGUAACGCGUCUCCCUCCUAAGGAGAAGACUGCGGGUUUGAGUCACGUACGAAACG [C4G C11G C55U C61A G68A], which yeast fitness is on record?
A: ≤ 0.5

Q: Which yeast fitness does the source give for GUUGCGUUGGGGUAAUGGUAACGCGUCUCCCUCCUAAGGAGAAGACUGCAGGUUCGAGUCCCGUACGGAACG [C4G C11G G50A] here?
A: ≤ 0.5

Q: With GUUGCGUUGGGGUAAUGGCAACCCGUCGCCCUCCUAAGGAGAAGACUGCGGGUUCGAGUCGCGUACGGAACG [C4G C11G U19C G23C U28G C61G] as the variant, how does the yeast fitness read?
A: ≤ 0.5

Q: For GUUGCGUUGGUGUUAUGGUAACGCGUCUCGCUCCUAAGGAGAAGACUGCGGGUUCGAGUCCCGUACGGUACG [C4G C11U A14U C30G A69U], which yeast fitness is on record?
A: ≤ 0.5

Q: For GUUGCGUUGGUGUUAUGGUAACACGUCUCCCUCCUAAGGAGAAGACUGCGGGUUCGAGUCCAGUACGGAACG [C4G C11U A14U G23A C62A], which yeast fitness is on record?
A: ≤ 0.5

Q: Which yeast fitness does the source give for GUUGCGUUGGUGUAAUGGUAACGCGUCUCCCUACUAAGGAGAAGACUGCGGGUUCGAGCCCCGUACGGAACG [C4G C11U C33A U59C] here?
A: 0.707

Q: For GUUGCGUUGGCGUAAUGGUAAAGCGUCUCCCUCCUAAGGAGAAGACUGCGGGUUCGAGUCCCGUACGGAACG [C4G C22A], which yeast fitness is on record?
A: 0.767

Q: Which yeast fitness does the source give for GUUGCGUUGGCGUAAUGGUAAAGCGUUUCCCUCCUAAGGAGAAGACUGCGGGUUCGAGUCCCCUACGGAACG [C4G C22A C27U G63C] here?
A: 0.735

Q: For GUUGCGUUGGCGUAAUGGUAAGGUGUCUCCCUCCUAAGGAAAAGACUGCGGGUUCGAGUCCCGUACGGAACG [C4G C22G C24U G41A], which yeast fitness is on record?
A: ≤ 0.5

Q: For GUUGCGUUGGCGUAAUGGUAAGGCGUCUCCCUCCUAAGGAGAAGACUGCGGGUUCGAGUCCCGAUCGGAACG [C4G C22G U64A A65U], which yeast fitness is on record?
A: ≤ 0.5

Q: For GUUGCGUUGGCGUAAUGGUAAUGCGUUUCCCUCCUAAGGAGAAGACUGCGGGUUCGAGUCCCGUACGGAACG [C4G C22U C27U], which yeast fitness is on record?
A: 0.657

Q: For GUUGCGUUGGCGUAAUGGUAAUGCGUCUCACUCUUAACGAGAAGACUGCGGGUUCGAGUCCCGUACGGAACG [C4G C22U C30A C34U G38C], which yeast fitness is on record?
A: ≤ 0.5

Q: Which yeast fitness does the source give for GUUGCGUUGGCGUAAUGGUAAUGCGUCUCUCUUCUAAGGAGAAGCCUGCGGGUUCGAGUCCCGUACGGAACG [C4G C22U C30U C33U A45C] here?
A: ≤ 0.5

Q: Which yeast fitness does the source give for GUUGCGUUGGCGUAAUGGUAAUGCGUCUCCCUCGUUAGGAGAAGACUGCGGGUUCGAGUCCCGUACAGAACG [C4G C22U C34G A36U G67A] here?
A: ≤ 0.5

Q: For GUUGCGUUGGCGUAAUGGUAACGAGUCUCCCUCCUAAGGAGAAGAUUGCGGGUUCGAGUCCCGUACGGAGCG [C4G C24A C46U A70G], which yeast fitness is on record?
A: ≤ 0.5

Q: For GUUGCGUUGGCGUAAUGGUAACGGGUCUCCCUCCUAAGGAGAAGACUGCGGGUUCGAGUCCCGUACGGAACG [C4G C24G], which yeast fitness is on record?
A: 0.617

Q: With GUUGCGUUGGCGUAAUGGUAACGGAUCUCCCUCCAAAGGAGAAGACUGCGCGUUCGAGUCCCGUACGGAACG [C4G C24G G25A U35A G51C] as the variant, how does the yeast fitness read?
A: ≤ 0.5

Q: For GUUGCGUUGGCGUAAUGGUAACGGGUCUCCCUCCUAAGGACAAGACUGCGGGUUCGAGUCCCGUACGGAACG [C4G C24G G41C], which yeast fitness is on record?
A: ≤ 0.5

Q: For GUUGCGUUGGCGUAAUGGUAACGGGUCUCCCUCCUAAGGAGAAGACUGCGGGUUCGACUCCCGUACGGAACG [C4G C24G G58C], which yeast fitness is on record?
A: ≤ 0.5

Q: For GUUGCGUUGGCGUAAUGGUAACGUGUCUCCCUCCUAAGGAGCAGAAUGCGGGUACGAGUCCCGUACGGAACG [C4G C24U A42C C46A U54A], which yeast fitness is on record?
A: 0.623

Q: For GUUGCGUUGGCGUAAUGGUAACGUGUCUCCCUCCUAAGGAGAAGCCUGCGGGUUCGAGUCCCGUACGGAACG [C4G C24U A45C], which yeast fitness is on record?
A: 0.6

Q: For GUUGCGUUGGCGUAAUGGUAACGUGUCUCCCUGCUAAGGAGAAGACUGCGGGUUCGAGUCCCGUUUGGCACG [C4G C24U C33G A65U C66U A69C], which yeast fitness is on record?
A: 0.584

Q: Which yeast fitness does the source give for GUUGCGUUGGCGUAAUGGUAACGUGUCUCCCUCCUAAGGAGAAGACUGCGGGUUCGAGCCCCGUACGGAACG [C4G C24U U59C] here?
A: ≤ 0.5

Q: Which yeast fitness does the source give for GUUGCGUUGGCGUAAUGGUAACGCGUGUCCCUCCUAAGGAGAAGAGUGCGGGUCCGAGUCCCGUACGGAACG [C4G C27G C46G U54C] here?
A: 0.64

Q: Which yeast fitness does the source give for GUUGCGUUGGCGUAAUGGUAACGCGUUUCCCUCCUAAGGAGAAGACUGCGGGUUCGACUCCCGUACGGAACG [C4G C27U G58C] here?
A: 0.71

Q: Which yeast fitness does the source give for GUUGCGUUGGCGUAAUGGUAACGCGUCUACCUCCUAAGGAGAAGACUGCGGGUUCGAGUCCCGUACGGAACG [C4G C29A] here?
A: 0.757

Q: For GUUGCGUUGGCGUAAUGGUAACGCGUCUACCUGCUAAGGAGAAGCCUGCGGGUUCGAGUCCCGUACGGAACG [C4G C29A C33G A45C], which yeast fitness is on record?
A: 0.588

Q: Which yeast fitness does the source give for GUUGCGUUGGCGUAAUGGUAACGCGUCUACCUCUUUAGGAGAAGACUGCAGGUUCGAGUCCCGUACGGAACG [C4G C29A C34U A36U G50A] here?
A: 0.568

Q: With GUUGCGUUGGCGUAAUGGUAACGCGUCUACCUCCUAAGGAGAAGAAUGCGGGUUCGAAUCCCGUACGGAACG [C4G C29A C46A G58A] as the variant, how does the yeast fitness read?
A: 0.525

Q: Which yeast fitness does the source give for GUUGCGUUGGCGUAAUGGUAACGCGUCUGCCUCCUAGGGAGAAGACUGCGGGUUCGAGUCCCGUACGGAACG [C4G C29G A37G] here?
A: 0.598

Q: With GUUGCGUUGGCGUAAUGGUAACGCGUCUGCCUCCUAAGGAGAAGACUGCGGGUUCGAAUCCCGUACGGAACG [C4G C29G G58A] as the variant, how does the yeast fitness read?
A: 0.53

Q: With GUUGCGUUGGCGUAAUGGUAACGCGUCUUCCUCCUCAGGUGAAGACUGCGGGUUGGAGUCCCGUACGGAACG [C4G C29U A36C A40U C55G] as the variant, how does the yeast fitness read?
A: ≤ 0.5

Q: Which yeast fitness does the source give for GUUGCGUUGGCGUAAUGGUAACGCGUCUUCCUCCUAAGGAGAGGACUGCGGGGUCGAGUCCCAUACGGAACG [C4G C29U A43G U53G G63A] here?
A: ≤ 0.5

Q: With GUUGCGUUGGCGUAAUGGUAACGCGUCUCACUCCUAAGGAGUAGACUGCGGGUUUGAGUCCCGUAAGGAACG [C4G C30A A42U C55U C66A] as the variant, how does the yeast fitness read?
A: ≤ 0.5

Q: With GUUGCGUUGGCGUAAUGGUAACGCGUCUCACUCCUAAGGAGAAGUCUGCGGGUUUGAGUCCCGUACGGAACG [C4G C30A A45U C55U] as the variant, how does the yeast fitness read?
A: ≤ 0.5

Q: With GUUGCGUUGGCGUAAUGGUAACGCGUCUCACUCUUAGGGAGAAGACUGCGGGUUCGAGUCCCGUACGGAACG [C4G C30A C34U A37G] as the variant, how does the yeast fitness read?
A: ≤ 0.5

Q: With GUUGCGUUGGCGUAAUGGUAACGCGUCUCACUCCUAAGGAGAAGACUGCUGGUUCGAGUCCCGUAUGGAACG [C4G C30A G50U C66U] as the variant, how does the yeast fitness read?
A: ≤ 0.5

Q: For GUUGCGUUGGCGUAAUGGUAACGCGUCUCGCUCCUAAGGAGAAGACUGCGGGUUCGAGUCCCGUACGGAACG [C4G C30G], which yeast fitness is on record?
A: 0.713
